Assay outcomes (PubChem)
Hits are enriched below; roughly 2.3% of the tested compounds scored in any of these assays.
Mcl1-Noxa inh: disrupts binding of human Mcl-1 to Noxa peptide. Q07820. TR-FRET Mcl-1/Noxa peptide binding, 2 h. inhibition, % at 21.7 µM. hit rate 1.5% among 220,000. AID 1022;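 active = compounds that cut the protein-peptide binding signal by more than 50% relative to plate controls in a single-dose test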;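 also: His-tagged Mcl-1 with rhodamine Noxa BH3 peptide and terbium anti-His antibody; 0% = Mcl-1 plus Noxa peptide wells and 100% = peptide-only wells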
Target sequence (Q07820 whole entry, looked up): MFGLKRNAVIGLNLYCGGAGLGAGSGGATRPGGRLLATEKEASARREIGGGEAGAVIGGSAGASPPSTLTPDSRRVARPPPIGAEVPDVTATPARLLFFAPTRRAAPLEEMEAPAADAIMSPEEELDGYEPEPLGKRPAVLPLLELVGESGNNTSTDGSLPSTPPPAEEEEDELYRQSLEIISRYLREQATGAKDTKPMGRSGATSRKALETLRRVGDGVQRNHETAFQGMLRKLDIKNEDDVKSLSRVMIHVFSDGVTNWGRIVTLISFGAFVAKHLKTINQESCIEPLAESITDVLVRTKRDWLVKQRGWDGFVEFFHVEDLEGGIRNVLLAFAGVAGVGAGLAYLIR
MCL1-BIM inh: disrupts human MCL1 binding to BIM-BH3 peptide | Q07820 | GST-MCL1 / FITC-Bim-BH3 fluorescence polarization | inhibition, % at 10.9 µM | hit rate 0.68% among 320,000 | AID 2057;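 active = inhibition above the mean inhibition of all tested compounds plus 3 SD, set per campaign, cut at about 40% in these data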;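 also: 0% = DMSO wells and 100% = unlabeled Bim-BH3 peptide control; higher means more loss of mP so more displacement of Bim peptide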
Mcl-1 Bim block: disrupts Bim peptide binding to human Mcl-1 | Bead-based flow cytometry, Bim peptide-Mcl-1 binding | inhibition, % at 10 µM | hit rate 0.1% among 190,000; in the data active = inhibition above about 40%;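 also: 0% = no compound tracer wells and 100% = peptide blocker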
Mcl1 Bid PPI: disrupts binding of human Mcl-1 to Bid peptide | Q07820 | TR-FRET Mcl-1/Bid-Dy647 peptide binding, 1536-well | inhibition, % at 21.7 µM | hit rate 0.97% among 220,000 | AID 1021;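 active = compounds that cut the binding signal by more than half at the single screening dose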;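 also: His-tagged Mcl-1 with europium anti-His antibody binding Bid BH3 peptide; 0% = Mcl-1 plus peptide wells and 100% = peptide-only wells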
Pemphigus Ab inh: blocks pemphigus antibody binding to human desmoglein-3; DSG3-coupled beads, scFv-anti-DSG3-GFP binding, flow cytometry; stronger effect = lower value; binding (percent of control), % at 10 µM; hit rate 0.48% among 310,000; AID 588358;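 active = binding more than 3 SD below its plate's average and above zero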
T cell HTS: modulates CD8 T cell binding to vesicles; 2C CD8+ T cell-vesicle binding, flow cytometry; stronger effect = lower value; response (vesicle binding), % at 7 µM; hit rate 0.068% among 330,000;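 active = response, share of CD8 T cells binding vesicles, and their 90th percentile fluorescence all below set limits, cut at about 80% in these data, passing the limit was not always enough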;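 also: values below 100% mean blocked vesicle binding to the CD8+ T cells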
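Incubation: binding step 1.5 h, 37 °C, antibody labelling 20 min, ice; system: murine 2C transgenic CD8+ T lymphocytes; technique: cytometric PE anti-B7-1 and Alexa647 anti-CD8 signals after 1% paraformaldehyde fixation; also added: QL9-charged Drosophila Ld/ICAM-1/B7-1 vesicles; control set: naked versus QL9-loaded vesicles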
An asterisk follows results filed as active; x = no result shown; ! = not confirmed by another sample.

SMILES	Mcl1-Noxa inh	MCL1-BIM inh	Mcl-1 Bim block	Mcl1 Bid PPI	Pemphigus Ab inh	T cell HTS
CC1(C)C(=O)Nc2ccccc2N1C(=O)COc1ccc(S(=O)(=O)N2CCOCC2)cc1Cl	56*	9	-5	-19	100	160
CCOc1ccc(/C=C2\SC(=S)N(N3C(=O)C4CC4C3=O)C2=O)cc1 (centres undefined)	12	6	-1	-43	81	581
Cc1cccc(OCC(=O)NC(=S)Nc2ccc(S(=O)(=O)NC3CCCCC3)cc2)c1	-3	10	-2	-11	63*	499
CC(NC(=O)CNC(=O)c1cccs1)c1cccc(C(F)(F)F)c1 (centres undefined)	x	x	x	x	103	329
CN1CCN(C(=O)Cn2ncc3c([nH]c4ccccc43)c2=O)CC1	x	8	x	x	x	177
NS(=O)(=O)c1cc2c(cc1Cl)NC(CC1CCCC1)NS2(=O)=O (centres undefined)	-21	-1	x	-18	102	218
O=C(N[C@H]1C/C=C\C[C@@H](CC(=O)N(CCO)Cc2ccccc2)C(=O)N2CCC[C@@H]2COC1=O)OCC1c2ccccc2-c2ccccc21	x	x	x	x	94	0.0*
COCCN1C(=O)/C(=C2/C(=O)N(CC(=O)Nc3ccccc3Cl)c3ccccc32)SC1=S	x	9	x	x	105	428
COc1ccccc1N1C(=O)Cc2ccccc2C1=O	x	-9	x	x	99	185
COc1cccc(N2C(=O)CC(N3CCc4ccccc43)C2=O)c1 (centres undefined)	-6	4	-2	-30	105	432
CC(C)N=c1scc(-c2ccco2)n1/N=C/c1ccc(O)c(O)c1	35	27	0	-8	101	389
Cc1nc(Nc2ccccc2F)c2oc3ccccc3c2n1	x	1	x	x	100	195
Cc1ccc(NC2=Nc3ccccc3N3C2=Nc2c(c(C)nn2-c2ccccc2)C3c2ccc(O)c(O)c2)cc1 (centres undefined)	18	x	7	2	91*	x
Cc1ccc(C2C=C(c3ccccc3)Nc3ncnn32)cc1 (centres undefined)	x	23	x	x	98	344
C=CCN1C(=O)C(Cc2ccc(F)cc2)S/C1=N/N=C/c1ccco1 (centres undefined)	-3	0	-2	-12	94	0.0*
O=C(Nc1ccccc1-c1ccccc1)c1cccc(C(F)(F)F)c1	2	-9	10	-2	88	294
Cc1occc1C(=O)Nc1cnn(CCCC(=O)O)c1	x	5	x	x	x	354
Cc1ccc(CNC(=O)c2ccc3nc4[nH]c5ccccc5c4nc3c2)cc1	15	x	0	68*	x	x
CC(C)OC(=O)Nc1ccc2c(c1)N(C(=O)N1CCN(C)CC1)c1ccccc1CC2	51*	7	x	12	93	515
CCN(CC)S(=O)(=O)c1cccc(N=NC2=C(O)CCCC2=O)c1	34	5	-1	-21	100	211
Cc1ccc(S(=O)(=O)NCC(=O)OCC(=O)Nc2ncc(Cl)cc2Cl)cc1	28	13	-3	-19	x	290
CC(C)NC(=O)c1ccc(N(Cc2ccccc2)S(C)(=O)=O)cc1	x	x	x	x	88*	193
Cc1cccc(N=C2NC(=O)/C(=C/C=C/c3ccco3)S2)c1	106*	-16	-5	31	114	427
CCc1ccc(OCC(=O)Nc2ccc(N3CCN(C(=O)c4ccccc4)CC3)cc2)cc1	x	3	x	x	95*	229
Nc1ccc2c(c1)[nH]c(=O)c1cc(N)ccc12	x	x	x	x	75*	x
SMILES	Mcl1-Noxa inh	MCL1-BIM inh	Mcl-1 Bim block	Mcl1 Bid PPI	Pemphigus Ab inh	T cell HTS
CCOC(=O)c1c(S(=O)(=O)NCC(=O)NCc2ccc(C)cc2)c(C)n(C)c1C	x	-2	x	x	99	345
Cc1ccc(C(=O)OCC(=O)Nc2ccc3c(c2)OCO3)cc1S(=O)(=O)N1CCOCC1	11	-5	-3	-44	94	224
CCN(CC(=O)Nc1ccccc1C(F)(F)F)C(=O)CN1C(=O)NC(C)(c2ccc3ccccc3c2)C1=O (centres undefined)	x	x	x	x	110	x
CC(C)Oc1ccc(CN2CCCC(CO)(Cc3ccc(F)cc3)C2)cc1 (centres undefined)	x	46*	x	x	103	183
Cc1ccc2nc(SCC(=O)N3CCN(C(=O)c4ccco4)CC3)[nH]c2c1	8	-7	-5	-6	111	752
N=c1c(C(=O)NC2CCCC2)cc2c(=O)n3ccccc3nc2n1C1CCCC1	-4	7	-1	-36	94	308
CCOC(=O)c1c(-c2ccccc2)cn2ccccc12	16	-10	0	4	x	310
CCOc1ccc(-c2nc(N)ncc2Oc2ccccc2Br)c(O)c1	-25	-1	-4	-15	23*	181
Cc1cc(OCC(=O)Nc2ccc(N3CCN(C(=O)c4ccco4)CC3)cc2)cc(C)c1Cl	15	3	0	57*	124	301
O=C(Cc1ccsc1)NCC(=O)Nc1ccc(F)c(F)c1	x	-2	x	x	x	182
COc1ccc2[nH]c3c(N4CCc5ccccc5C4)ncnc3c2c1	62*	0	x	-1	106	175
COc1ccc(/C=N\NC(=O)c2cc(O)c(O)c(O)c2)cc1CN1CCN(c2ccc(F)cc2)CC1	70*	17	0	-38	100	518
Cc1nc(Nc2ccccc2O)c2oc3ccccc3c2n1	x	x	x	x	80*	192
NS(=O)(=O)c1ccc(CNC(=O)c2ccccc2SCC(=O)N2CCCC2)cc1	x	6	x	x	104	470
COc1ccc(NS(=O)(=O)c2cccc(C(=O)N3CCN(S(=O)(=O)c4ccccc4)CC3)c2)cc1	x	x	x	x	114	x
CC(C)c1ccc(S(=O)(=O)N2CCN(C(=O)C3CCN(C(=O)c4ccc(F)cc4)CC3)CC2)cc1	x	8	x	x	107	138
FC(F)(F)c1cccc(N2CCN(Cc3ccoc3)CC2)c1	12	7	-1	54*	101	273
CCOc1ccc(Cn2nnc(C(=O)Nc3cc(C)cc(C)c3)c2N)cc1	9	-4	0	-3	72*	179
NS(=O)(=O)c1ccc(C(=O)Nc2ccc(-c3nc4cccnc4s3)cc2)cc1	49	1	x	52*	86	377
COC(=O)[C@@H]1[C@H]2C[C@H]3c4[nH]c5ccccc5c4CCN3C[C@@H]2CC[C@@H]1O	x	0	x	x	103	589
N#Cc1c(-c2ccc(F)cc2)cc(-c2ccccc2)nc1SCC(=O)NCC(=O)O	0	7	x	21	63*	395
C#CCN(C[C@H]1[C@H](OC(=O)NCc2ccccc2)[C@H](OC(=O)NCc2ccccc2)C[C@H]2C(=O)N(c3ccccc3)C(=O)[C@@H]12)S(=O)(=O)c1ccc(C)cc1	x	x	x	x	89*	x
Cn1ccnc1SCC(=O)NC1(C#N)CCCCC1	x	-3	x	x	101	566
